Test results taken from article PMC6097486 (International Journal of Biological Sciences, 2018).
Where no end group is shown, it is not given here.

Legend:
NSCLC = details: ref [7]-[9]; cited from earlier work
[1] = Gross toxicity and body weight in A549 xenograft nude mice; format: in vivo, BALB/cA nude mice; details: 5 mg/kg/day i.p., 28 days
Procedure, shortened: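 Female athymic nu/nu BALB/cA mice, 7 weeks old, SPF housing, received subcutaneous A549 cells (2 × 10^6 cells in 200 μL saline, mixed 1:1 with matrigel) into upper and lower back. Two days later, test compound in saline was given i.p. for 28 days; controls got the same volume of saline. Body weight was recorded weekly.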

FGFR1 = assay: Competitive elution of phage clones by FGF2; format: binding; details: 2 µg/ml FGF2, RT 1 h, 450 nm
Procedure, shortened: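 Phage clones (2 × 10^11 pfu/well) and control vcsM13 phage incubated on FGFR1 at RT for 1 h. Competitive elution with FGF2 (2 µg/ml) at RT for 1 h. Detection with anti-M13 mAb (37°C, 1 h), then goat anti-mouse IgG-HRP (37°C, 30 min) and TMB substrate. Absorbance read at 450 nm.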

CAM = assay: Chick chorioallantoic membrane; format: in vivo; details: FGF2 10 ng/ml alone, 24 h
Procedure, shortened: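 Test peptide applied with FGF2 (10 ng/ml) onto the CAM surface on day 8 of egg incubation. Incubation continued for 24 h, then the CAM surface was photographed to assess angiogenesis.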

[2] = test system: FGFR1-ERK1/2 MAPK signaling pathway; assay: FGFR1-ERK1/2 MAPK signaling activation by FGF2; format: cell-based, human; details: stimulation with FGF2; A549 and NCI-H460 cells
Procedure, shortened: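 A549 and NCI-H460 cells (FGFR1-high human NSCLC) grown in DMEM/high glucose with 10% FBS at 37°C, 5% CO₂. Treatment 2 h; FGFR1 inhibitor PD173074 (100 nM) as positive control. Lysate protein (30 µg) run on 10% SDS-PAGE, transferred to PVDF, blocked in 8% nonfat milk/TBST. Probed for pFGFR1 and pERK1/2 (1:1000), normalised to β-actin.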

A549 cells = assay: Tube formation assay on matrigel, A549 cells; format: cell-based, human; details: FGF2 10 ng/ml alone, 6 h, versus control (###P < 0.001)
[3] = ref [10]; cited from earlier work
human FGFR1 protein = target: T1, human FGFR1 protein (human, UniProt P11362 22-376); assay: SPR
T1 sequence (looked up): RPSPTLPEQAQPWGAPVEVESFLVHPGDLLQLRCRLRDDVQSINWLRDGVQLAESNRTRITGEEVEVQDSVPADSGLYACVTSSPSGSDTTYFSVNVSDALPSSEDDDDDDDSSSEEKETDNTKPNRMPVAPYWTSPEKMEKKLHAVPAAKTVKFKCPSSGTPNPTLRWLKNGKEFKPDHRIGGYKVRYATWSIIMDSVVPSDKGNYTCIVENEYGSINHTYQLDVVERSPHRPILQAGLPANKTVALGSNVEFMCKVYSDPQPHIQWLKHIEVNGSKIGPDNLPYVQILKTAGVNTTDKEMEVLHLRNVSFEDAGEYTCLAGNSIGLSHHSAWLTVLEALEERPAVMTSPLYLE

COc1cc(OC)cc(-c2cc3cnc(N)nc3nc2NC(=O)NC(C)(C)C)c1 [PD166866]
growth of NSCLC (NSCLC): suppress the growth of NSCLC

FHDAWPNLSKSS [R1-P2]
toxicity observed ([1]; n = 5): no remarkable toxicity observed
abnormal gross phenotypes including weight loss ([1]; n = 5, body weight recorded weekly): no signs of abnormal gross phenotypes including weight loss

FGF2: Specific ligand of FGFR1 (PeproTech)
elution efficiency for the phage clones (FGFR1): high elution efficiency
angiogenesis (CAM): significantly induce angiogenesis
activation of FGFR1-ERK1/2 MAPK signaling pathway [2]: evident
tube formation (A549 cells): significantly induce tube formation

CCN(CC)CCCCNc1ncc2cc(-c3cc(OC)cc(OC)c3)c(NC(=O)NC(C)(C)C)nc2n1 [PD173074]
growth of NSCLC (NSCLC): suppress the growth of NSCLC
toxicity / clinical progress [3]: failed to enter phase II clinical trials due to their high toxicities

Cc1c[nH]c(/C=C2\C(=O)Nc3ccccc32)c1CCC(=O)O [SU5402]
growth of NSCLC (NSCLC): suppress the growth of NSCLC
toxicity / clinical progress [3]: failed to enter phase II clinical trials due to their high toxicities

FHDAWPNLSKSS [peptide R1-P2]
Kd (human FGFR1 protein): ~154 nM
